DTT redox prof: compounds producing H2O2 with reducing agent – biochemical, NIH compound library profiling, artefact control for MLSCN library redox annotation, primary screen; DTT-dependent redox cycling H2O2, phenol red/HRP absorbance; 100% = 100 µM peroxide control, 0% = buffer; activation, % at 10 µM; 200,000 compounds, 0.03% hits; AID 878;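 active means activation of at least 50% relative to the plate's high and low controls in the primary single-dose screen; inactive means activation below 50%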;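 further: compound incubated with DTT at 0.8 mM final as the reducing agent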
p97 ATPase inh: human p97 ATPase inhibition; P55072; recombinant p97 ATPase, Kinase-Glo ATP luminescence, 3 h; inhibition, % at 8 µM; 220,000 compounds, 0.42% hits; in the data active means inhibition above about 15%
Target sequence (P55072 whole entry, looked up): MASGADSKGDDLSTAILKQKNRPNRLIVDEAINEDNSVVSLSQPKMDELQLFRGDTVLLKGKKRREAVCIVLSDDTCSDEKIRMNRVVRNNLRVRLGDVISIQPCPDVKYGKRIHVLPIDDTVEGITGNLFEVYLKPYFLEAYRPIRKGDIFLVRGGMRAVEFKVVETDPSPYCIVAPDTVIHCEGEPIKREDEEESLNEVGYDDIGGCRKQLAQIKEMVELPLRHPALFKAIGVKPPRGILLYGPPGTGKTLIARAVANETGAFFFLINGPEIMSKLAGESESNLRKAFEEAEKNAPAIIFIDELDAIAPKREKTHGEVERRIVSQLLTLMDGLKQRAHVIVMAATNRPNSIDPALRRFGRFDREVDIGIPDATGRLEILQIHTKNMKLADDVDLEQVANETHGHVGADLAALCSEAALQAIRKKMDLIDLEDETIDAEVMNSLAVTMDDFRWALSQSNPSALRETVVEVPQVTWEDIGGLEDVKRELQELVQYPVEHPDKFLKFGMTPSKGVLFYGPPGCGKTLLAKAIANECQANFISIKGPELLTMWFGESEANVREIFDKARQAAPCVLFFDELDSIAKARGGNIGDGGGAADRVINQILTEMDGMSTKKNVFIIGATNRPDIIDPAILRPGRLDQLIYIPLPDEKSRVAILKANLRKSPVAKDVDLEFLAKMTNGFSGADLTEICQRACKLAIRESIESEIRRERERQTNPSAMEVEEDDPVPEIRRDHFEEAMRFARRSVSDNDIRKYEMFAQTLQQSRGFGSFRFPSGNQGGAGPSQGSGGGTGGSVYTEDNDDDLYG
MDM2 E3 inh: blocks human Mdm2 ubiquitin ligase activity | AID 1230 | 210,000 compounds, 0.11% hits | signal enhancement, % at 5 µM | cell-based MDM2 ubiquitination luciferase reporter, 2 h; 0 = plate control, 100 = twice control, blank-subtracted;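 active means signal enhancement of 30% or more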;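 further: luminescence tracks abundance of the self-degrading MDM2-luciferase fusion protein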
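Timing – 2 h compound exposure at 37 °C · Assay system – mammalian cells stably expressing self-ubiquitinating, self-degrading MDM2 E3–luciferase fusion · Amount – 2000 cells seeded into each well · Measure – % luminescence enhancement versus blank-corrected plate control mean · Measured by – SteadyLite luminescence, 15 min reagent step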
Cl transport mod: modulates chloride dependent transport by human KCC2; B-score of Tl+ flux slope (higher = more flux/activation; lower = inhibition) at 10 µM; KCC2 cells, thallium flux FluoZin-2 fluorescence; AID 1456; Q9H2X9; 190,000 compounds, 2.2% hits;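 active means thallium flux slope and its plate-corrected score both differing from the plate sample mean at a set confidence after two filtering rounds, in either direction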;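 further: slope of fluorescence scaled to starting intensity during 10 to 20 s after thallium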
ROMK primary: human ROMK K+ channel modulation, primary screen; P48048; Tet-inducible ROMK, thallium flux fluorescence; actives lie on both sides; B-score at 10 µM; 130,000 compounds, 2% hits;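 active means signal ratio slope over the read window, or its plate-corrected B-score, at least 3 SD from the plate mean, either direction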;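 further: B-score of the F/F0 ratio slope over 7 to 12 s after thallium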
PKD1 kinase inh: blocks activity of human protein kinase D1; PKD1 kinase fluorescence polarization assay; inhibition, % (no concentration beside the values); Q15139; 200,000 compounds, 0.056% hits; in the data active means inhibition above about 50%
KCC2 sec1: confirmation of human KCC2 transport modulators. shares compounds with Cl transport mod. HEK293-KCC2, thallium flux, FluoZin2 fluorescence; hits give high values. normalised thallium flux (F/F0 slope) at 10 µM. 3,700 compounds, 15% hits. AID 1713;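 active means thallium flux slope above the same plate's solvent-only control mean plus 3 SD; inconclusive means the two replicate wells disagree; inactive means no significant difference from solvent-only control wells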
KCC2 bumet counter: thallium flux despite bumetanide block in KCC2 cells, secondary assay 3; shares compounds with Cl transport mod; HEK293-KCC2 + bumetanide/ouabain, thallium flux FluoZin2; hits give high values; normalized thallium flux at 10 µM; 3,700 compounds, 49% hits; AID 1714;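 active means thallium entry rate above the same plate's blocked-transporter control wells by more than 3 SD; inconclusive means the two repeat wells disagree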;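 further: raw slope of fluorescence over initial fluorescence between 10 and 20 s after thallium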
KCC2 secondary2: KCC2 (human) modulation, second secondary assay | HEK293-KCC2, thallium flux FluoZin2 fluorescence; actives lie on both sides; F/F0 rise rate, 10–20 s post-thallium | normalized thallium flux at 10 µM | 3,700 compounds, 23% hits | shares compounds with Cl transport mod;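 active means thallium flux slope more than 3 SD above or below the plate's solvent-only control mean, mostly below; inconclusive means the two repeat wells disagreed; inactive means no significant shift from solvent-only controls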
HEK293 Tl flux: parental HEK flux effect, counter-screen | shares compounds with Cl transport mod | HEK293 parental cells, thallium flux FluoZin2, ouabain; baseline-ratio fluorescence slope, 10–20 s after thallium | thallium flux rate (normalised fluorescence) at 10 µM | 3,700 compounds, 46% hits | AID 1716;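 active means thallium flux rate significantly above the same plate's solvent-only control wells, beyond their mean plus 3 SD; inconclusive means the two replicate wells gave conflicting results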
KCC2 retest ouab: modulates human KCC2 on retest with ouabain; raw Tl+ flux slope (below DMSO = inhibition, above = activation) at 10 µM; shares compounds with Cl transport mod; HEK293-KCC2, thallium flux FluoZin2 fluorescence; bidirectional: low = inhibitor, high = activator; AID 1717; 3,700 compounds, 48% hits;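 active means thallium flux slope beyond 3 SD from same-plate DMSO control mean in most replicates, usually higher, sometimes lower; inconclusive means repeat tests gave conflicting results; inactive means no significant difference from controls in most replicates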;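 further: slope of initial-normalized fluorescence between seconds 10 and 20 after thallium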
HEK293 Tl flux2: counter-screen for KCC2 modulators: effect in parental HEK293 cells. 3,700 compounds, 33% hits. thallium flux slope at 10 µM. shares compounds with Cl transport mod. thallium flux FluoZin-2 fluorescence slope;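 active means thallium flux slope above the same plate's solvent-control mean plus 3 SD in both duplicate wells; inconclusive means duplicate wells that disagreed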;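 further: run without ouabain in cells lacking the KCC2 cotransporter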
Each line names hits and unclear results; the compound was inactive in the other large screens (follow-up assays come after a bar, where shown). In the library only some 3.4% were active in any assay of this set; here they are far more common.

Cc1cnc(NC(=O)COc2cccc3c2OC(C)(C)C3)s1	none (no result: Cl transport mod, ROMK primary) | KCC2 sec1 inactive | KCC2 bumet counter inactive | KCC2 secondary2 inactive | HEK293 Tl flux inactive | KCC2 retest ouab inconclusive | HEK293 Tl flux2 inactive
O=S(=O)(c1ccc2ccccc2c1)N1CCN(C(=S)Nc2ccccc2F)CC1	none (no result: DTT redox prof, ROMK primary, PKD1 kinase inh)
Cc1cccnc1CN1CCN(C(=O)c2cc(COc3ccc4ncccc4c3)on2)CC1	none (no result: Cl transport mod) | KCC2 sec1 inactive | KCC2 bumet counter inactive | KCC2 secondary2 inconclusive | HEK293 Tl flux inactive | KCC2 retest ouab 0.017 | HEK293 Tl flux2 inactive
CC(=O)Cn1c(N2CCC(Cc3ccccc3)CC2)nc2c1c(=O)[nH]c(=O)n2C	none (no result: ROMK primary)
Cc1cccc(Nc2nc(-c3ccccc3)c(C(=O)Nc3cccnc3)s2)c1	none (no result: ROMK primary)
O=[N+]([O-])c1ccc2c(c1)ncn2-c1ccccc1	none (no result: ROMK primary)
O=C(N/N=C/c1cn(Cc2ccccc2)c2ccccc12)c1cccnc1	none (no result: ROMK primary)
CC(C)NC(=O)c1onc(CSc2ccc(Cl)cc2)c1C(=O)NC(C)C	Cl transport mod 2.4 (no result: DTT redox prof, p97 ATPase inh, ROMK primary, PKD1 kinase inh) | KCC2 sec1 inactive | KCC2 bumet counter inactive | KCC2 secondary2 inactive | HEK293 Tl flux inactive | KCC2 retest ouab inactive | HEK293 Tl flux2 inactive
N#Cc1cc(C(=O)c2cc(Cl)ccc2O)cn(-c2ccccc2)c1=O	Cl transport mod -5 | KCC2 sec1 inactive | KCC2 bumet counter inactive | KCC2 secondary2 inactive | HEK293 Tl flux inactive | KCC2 retest ouab inactive | HEK293 Tl flux2 inactive
O=C1CC(c2ccc(F)cc2)CC(O)=C1C=NCCN1CCNCC1 (stereo not given)	none (no result: ROMK primary)
Cc1cccc(OCC(=O)N/N=C/CC(C)c2ccccc2)c1C (stereo not given)	Cl transport mod -4.5 | KCC2 sec1 inactive | KCC2 bumet counter inactive | KCC2 secondary2 inactive | HEK293 Tl flux inactive | KCC2 retest ouab inconclusive | HEK293 Tl flux2 inactive
O=C(NC(=S)Nc1ccccn1)c1cccc([N+](=O)[O-])c1	Cl transport mod 8 (no result: DTT redox prof, PKD1 kinase inh) | KCC2 sec1 inconclusive | KCC2 bumet counter 0.042 | KCC2 secondary2 inactive | HEK293 Tl flux 0.014 | KCC2 retest ouab inactive | HEK293 Tl flux2 0.013
COc1ccc(NC(=O)CSc2nc3[nH]ncc3c(=O)n2-c2ccccc2OC)cc1OC	none
CCOc1cccc(C(=O)Nc2cccc(C(C)=O)c2)c1	none
Cc1ccsc1C(=O)N1CCCC(C(=O)c2cc(F)ccc2F)C1 (stereo not given)	none
CO[C@@]1(NC(=O)Cc2cccs2)C(=O)N2C(C(=O)O)=C(COC(N)=O)CS[C@@H]21	none (no result: MDM2 E3 inh, ROMK primary)
O=C(Nc1nnc(C2=COCCO2)o1)c1ccc(Cc2ccccc2)cc1	Cl transport mod 7.3 (no result: ROMK primary) | KCC2 sec1 inactive | KCC2 bumet counter 0.019 | KCC2 secondary2 inactive | HEK293 Tl flux 0.016 | KCC2 retest ouab inconclusive | HEK293 Tl flux2 0.019
C=CCNC(=O)CC(=O)N/N=C/c1cccs1	none
O=C1CCCC2=C1C(c1ccccn1)Nc1ccc(C(=O)c3ccccc3)cc1N2 (stereo not given)	none
COc1cccc(CCNC(=O)CC2C(=O)NCCN2CC(C)(C)C)c1 (stereo not given)	none (no result: Cl transport mod)
O=C(C1CC(c2ccccc2O)=NO1)N1CCc2ccccc2C1 (stereo not given)	Cl transport mod -3.22 | KCC2 sec1 inactive | KCC2 bumet counter inactive | KCC2 secondary2 inconclusive | HEK293 Tl flux inactive | KCC2 retest ouab inactive | HEK293 Tl flux2 inactive
O=c1cc(C(F)(F)C(F)F)oc2ccccc12	none
O=C(NCc1ccc2c(c1)OCO2)C1CCCN1C(=O)Nc1cccc(F)c1 (stereo not given)	none (no result: ROMK primary)
COc1cc(C(=O)NCCc2cn3ccc(C)cc3n2)cc(OC)c1OC	Cl transport mod -3.4 (no result: ROMK primary) | KCC2 sec1 inconclusive | KCC2 bumet counter inconclusive | KCC2 secondary2 inactive | HEK293 Tl flux inactive | KCC2 retest ouab inactive | HEK293 Tl flux2 inactive
O=C(CN1C(=O)NC(c2ccccc2)(c2ccccc2)C1=O)Nc1cccnc1Cl	none
CN1C(=O)CC(N2CCN(CCN=CC3=C(O)CC(C)(C)CC3=O)CC2)C1=O (stereo not given)	none
CN(C(=O)c1cccc(C#N)c1)c1nnc(-c2cnccn2)s1	none (no result: Cl transport mod) | KCC2 sec1 inactive | KCC2 bumet counter inactive | KCC2 secondary2 inactive | HEK293 Tl flux inactive | KCC2 retest ouab inactive | HEK293 Tl flux2 inconclusive
Cn1c(=O)cc(SCC(=O)NCC2CCCO2)c2ccc(Cl)cc21 (stereo not given)	none (no result: MDM2 E3 inh, ROMK primary)
COc1cc(C(=S)N2CCCC2)cc(OC)c1O	Cl transport mod -3.6 | KCC2 sec1 inactive | KCC2 bumet counter inactive | KCC2 secondary2 inactive | HEK293 Tl flux inactive | KCC2 retest ouab inactive | HEK293 Tl flux2 inactive
O=c1c2ccccc2[nH]c(=S)n1CCC1=CCCCC1	Cl transport mod 38 | KCC2 sec1 inconclusive | KCC2 bumet counter 0.082 | KCC2 secondary2 0.048 | HEK293 Tl flux 0.032 | KCC2 retest ouab 0.043 | HEK293 Tl flux2 0.026
O=C(COc1nsnc1N1CCOCC1)N/N=C/c1ccccc1O	none
COc1ccc(Cc2nnc(SCC(=O)NC3CCCC3)o2)cc1	none (no result: ROMK primary)
Cn1c(C(=O)NCCN2CCOCC2)cc2c(=O)n(C)c3ccccc3c21	none (no result: Cl transport mod, ROMK primary)
C=C[C@@](C)(O)CC[C@@H]1[C@@]2(C)CCCC(C)(C)[C@@H]2CC[C@@]1(C)O	none (no result: ROMK primary)
CCOc1cccc(/C=N/Nc2nc(N3CCCC3)nc(N3CCCC3)n2)c1O	Cl transport mod -4.5 (no result: DTT redox prof, PKD1 kinase inh) | KCC2 sec1 inactive | KCC2 bumet counter inactive | KCC2 secondary2 inactive | HEK293 Tl flux inactive | KCC2 retest ouab inactive | HEK293 Tl flux2 0.011
COc1ccc(CNC(=O)c2csc(Cc3ccc(Cl)cc3)n2)cc1	none (no result: Cl transport mod, ROMK primary) | KCC2 sec1 inactive | KCC2 bumet counter inconclusive | KCC2 secondary2 0.0249 | HEK293 Tl flux inconclusive | KCC2 retest ouab 0.0152 | HEK293 Tl flux2 inactive
c1ccc(-c2nc(Sc3ncnc4c3cnn4-c3ccccc3)n[nH]2)cc1	Cl transport mod -6.73 (no result: ROMK primary) | KCC2 sec1 inactive | KCC2 bumet counter inactive | KCC2 secondary2 0.0232 | HEK293 Tl flux inactive | KCC2 retest ouab inconclusive | HEK293 Tl flux2 inactive
NS(=O)(=O)c1ccc(NC(=O)N[C@@H](Cc2ccccc2)C(=O)O)cc1	none (no result: MDM2 E3 inh, ROMK primary)

Screening data as filed in PubChem BioAssay.
